Assay results published in ChEMBL document CHEMBL3352791, “Thioaryl naphthylmethanone oxime ether analogs as novel anticancer agents” (J Med Chem, 2014).
Calls of active or inactive are those of the source. The calls are words filed in the database; no cut-off is given here.

Tests used:
MDA-MB-231 [1] = assay: Antiproliferative activity against human ER-positive MDA-MB-231 cells after 24 hrs by MTT assay; format: functional, cell-based; conditions: mda-mb-231
[2] = Safety index, ratio of IC50 for human MCF10A cells to EC50 for human HCT116 cells; format: toxicity, cell-based, MCF-10A; conditions: MCF10A cells versus HCT116 cells, read-out: Ratio IC50/EC50
Method in brief: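 Safety index is the IC50 in the normal cells divided by the EC50 in the cancer cells. Both values come from MTT assays: cells in DMEM with 10% FBS, serum-starved 4 h, then exposed to compound across a 100nM-50µM dose range with 0.1% DMSO as vehicle control.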

MCF7 = assay: Cell cycle arrest in human […] cells assessed as accumulation at G1 phase at 7.5 uM by propidium iodide staining by FACS analysis (reference value: 62.88%); format: functional
HeLa = assay: Antiproliferative activity against human HeLa cells after 24 hrs by MTT assay; format: functional, cell-based; conditions: hela
MDA-MB-231 [3] = assay: Cell cycle arrest in human […] cells assessed as accumulation at subG1 phase at 7.5 uM by propidium iodide staining by FACS analysis (reference value: 0.3%); format: functional
[4] = Antiproliferative activity against human DLD1 cells after 24 hrs by MTT assay; format: functional, cell-based; conditions: DLD-1, 24 h
Method in brief: (§1)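 MTT viability: cells seeded at 1×10^4 per well in DMEM with 10% FBS, left to adhere overnight, then serum-starved 4 h. Compounds were given at a range of doses, with 0.1% DMSO vehicle as control. EC50 was taken from dose-response curves spanning 100nM-50µM. Data are mean ± SEM from at least three independent experiments.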

MDA-MB-231 [5] = assay: Cell cycle arrest in human […] cells assessed as accumulation at G2 phase at 7.5 uM by propidium iodide staining by FACS analysis (reference value: 22.74%); format: functional
[6] = Antiproliferative activity against human prostate, androgen receptor positive DU145 cells after 24 hrs by MTT assay; format: functional, cell-based, DU-145; conditions: du-145
SW-620 = assay: Antiproliferative activity against human SW620 cells after 24 hrs by MTT assay; format: functional, cell-based; conditions: SW-620, 24 h; method in brief: as §1
MDA-MB-231 [7] = assay: Cell cycle arrest in human […] cells assessed as accumulation at subG1 phase at 2.5 uM by propidium iodide staining by FACS analysis (reference value: 0.3%); format: functional
[8] = target: cGMP-specific 3',5'-cyclic phosphodiesterase (Canis lupus familiaris) (UniProt O77746); assay: Inhibition of PDE5 CAT (unknown origin) activity at 1 to 10 uM; conditions: Homo sapiens
Method in brief: (§2)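 Recombinant PDE isoform activity was read by fluorescence polarization. A binding reagent complexes with the nucleotide monophosphate that the phosphodiesterase generates from cAMP/cGMP, and this raises the polarization of the labelled substrate. Reference standards were PDE1A3 10µM IBMX, PDE2A3 1nM BAY 60-7550, PDE3CAT 1µM cilostazol, PDE4CAT rolipram, PDE5CAT 0.1µM sildenafil, PDE7A […], PDE8A1 10µM BRL-50481, PDE9A1 1µM SB 36216 and PDE11A1 dipyridamole.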

[9] = target: High affinity 3',5'-cyclic-AMP phosphodiesterase 7A (Homo sapiens) (UniProt Q13946); assay: Inhibition of PDE7A (unknown origin) activity at 1 to 10 uM; method in brief: as §2
[10] = target: T1, Signal transducer and activator of transcription 1-alpha/beta (Homo sapiens) (UniProt P42224); assay: Inhibition of basal level STAT1 phosphorylation in human MDA-MB-231 cells at 1 uM by ELISA; format: cell-based
T1 sequence (whole entry): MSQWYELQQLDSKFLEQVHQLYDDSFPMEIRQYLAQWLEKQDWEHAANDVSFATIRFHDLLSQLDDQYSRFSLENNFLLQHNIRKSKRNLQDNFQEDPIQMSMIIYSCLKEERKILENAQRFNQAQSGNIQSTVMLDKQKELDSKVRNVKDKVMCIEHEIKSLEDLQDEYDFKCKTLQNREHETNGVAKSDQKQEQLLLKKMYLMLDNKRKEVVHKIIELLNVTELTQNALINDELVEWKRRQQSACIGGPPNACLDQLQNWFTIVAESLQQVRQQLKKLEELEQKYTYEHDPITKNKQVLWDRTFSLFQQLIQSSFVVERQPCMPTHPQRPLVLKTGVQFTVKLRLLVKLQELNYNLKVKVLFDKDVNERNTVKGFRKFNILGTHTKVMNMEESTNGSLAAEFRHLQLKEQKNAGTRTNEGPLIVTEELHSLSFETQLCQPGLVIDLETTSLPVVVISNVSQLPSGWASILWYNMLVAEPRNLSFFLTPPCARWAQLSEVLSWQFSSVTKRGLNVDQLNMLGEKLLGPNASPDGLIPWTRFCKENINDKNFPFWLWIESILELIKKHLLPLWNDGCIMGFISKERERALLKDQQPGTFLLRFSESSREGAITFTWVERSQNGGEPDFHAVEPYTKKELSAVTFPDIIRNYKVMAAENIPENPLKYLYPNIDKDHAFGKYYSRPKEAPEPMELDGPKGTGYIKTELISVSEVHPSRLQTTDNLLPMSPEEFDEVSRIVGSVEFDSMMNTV

MDA-MB-231 [11] = assay: Inhibition of VEGF expression in human MDA-MB-231 cells at 5 uM by ELISA; format: functional, cell-based
[12] = target: Induced myeloid leukemia cell differentiation protein Mcl-1 (Homo sapiens) (UniProt Q07820); assay: Inhibition of basal level Mcl1 phosphorylation in human MDA-MB-231 cells at 1 uM by ELISA; format: cell-based
MDA-MB-231 [13] = assay: Inhibition of VEGF-C expression in human MDA-MB-231 cells at 1 uM after 24 hrs by qPCR analysis; format: functional, cell-based
Method in brief: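 Gene expression was measured by qPCR in MDA-MB-231 breast cancer cells treated with 1µM compound. GAPDH served as the housekeeping internal control.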

MDA-MB-231 [14] = assay: Inhibition of secreted PAI-1 protein expression in human MDA-MB-231 cells at 1 uM after 24 hrs by ELISA; format: functional, cell-based
Method in brief: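 MDA-MB-231 cells were treated at 1µM for 24 h, with or without EGF. PAI-1 protein concentration in the collected conditioned medium was then measured by ELISA.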

[15] = target: Signal transducer and activator of transcription 3 (Homo sapiens) (UniProt P40763); assay: Inhibition of EGF-induced STAT3 phosphorylation in human MCF7 cells at 1 uM by ELISA; format: cell-based
MDA-MB-231 [16] = assay: Cytotoxicity against human MDA-MB-231 cells assessed as cell viability at 5 uM by MTT assay in presence of 100 ng/ml pertussis toxin for 16 hrs; format: functional, cell-based
[17] = target: ETS domain-containing protein Elk-1 (Homo sapiens) (UniProt P19419); assay: Inhibition of basal level ELK1 phosphorylation in human MDA-MB-231 cells at 1 uM by ELISA; format: cell-based
[18] = target: Induced myeloid leukemia cell differentiation protein Mcl-1 (Homo sapiens) (UniProt Q07820); assay: Inhibition of EGF-induced phosphorylated Mcl1 in human MDA-MB-231 cells at 1 uM by ELISA; format: cell-based
[19] = target: Dual specificity calcium/calmodulin-dependent 3',5'-cyclic nucleotide phosphodiesterase 1A (Homo sapiens) (UniProt P54750); assay: Inhibition of PDE1A3 (unknown origin) activity at 1 to 10 uM; method in brief: as §2
Chain of Dual specificity calcium/calmodulin-dependent 3',5'-cyclic nucleotide phosphodiesterase 1A (Homo sapiens) (P54750 whole entry): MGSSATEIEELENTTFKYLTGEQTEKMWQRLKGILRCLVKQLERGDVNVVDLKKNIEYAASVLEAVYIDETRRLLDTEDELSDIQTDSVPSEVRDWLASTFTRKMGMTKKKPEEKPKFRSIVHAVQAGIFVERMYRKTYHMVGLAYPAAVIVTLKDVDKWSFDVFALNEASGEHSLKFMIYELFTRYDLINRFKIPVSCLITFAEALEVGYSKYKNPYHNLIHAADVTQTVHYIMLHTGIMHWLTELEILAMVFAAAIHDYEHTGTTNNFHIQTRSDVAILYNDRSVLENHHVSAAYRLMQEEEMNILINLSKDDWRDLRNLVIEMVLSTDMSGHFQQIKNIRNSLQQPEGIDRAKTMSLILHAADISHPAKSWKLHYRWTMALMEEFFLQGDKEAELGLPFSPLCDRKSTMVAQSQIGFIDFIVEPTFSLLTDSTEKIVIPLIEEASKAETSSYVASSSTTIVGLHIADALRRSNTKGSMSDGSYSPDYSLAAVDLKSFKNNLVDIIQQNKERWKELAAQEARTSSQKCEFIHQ

Chain of Induced myeloid leukemia cell differentiation protein Mcl-1 (Homo sapiens) (Q07820 whole entry): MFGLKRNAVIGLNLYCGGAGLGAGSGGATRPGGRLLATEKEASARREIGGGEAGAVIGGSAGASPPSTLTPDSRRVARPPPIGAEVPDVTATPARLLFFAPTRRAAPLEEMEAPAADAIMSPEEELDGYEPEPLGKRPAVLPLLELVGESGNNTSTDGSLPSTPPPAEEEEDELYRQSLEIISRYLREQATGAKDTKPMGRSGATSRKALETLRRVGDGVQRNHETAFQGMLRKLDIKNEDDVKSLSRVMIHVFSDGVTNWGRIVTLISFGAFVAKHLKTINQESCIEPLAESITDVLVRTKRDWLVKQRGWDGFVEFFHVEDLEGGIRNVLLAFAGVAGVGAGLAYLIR
Chain of Signal transducer and activator of transcription 3 (Homo sapiens) (P40763 whole entry): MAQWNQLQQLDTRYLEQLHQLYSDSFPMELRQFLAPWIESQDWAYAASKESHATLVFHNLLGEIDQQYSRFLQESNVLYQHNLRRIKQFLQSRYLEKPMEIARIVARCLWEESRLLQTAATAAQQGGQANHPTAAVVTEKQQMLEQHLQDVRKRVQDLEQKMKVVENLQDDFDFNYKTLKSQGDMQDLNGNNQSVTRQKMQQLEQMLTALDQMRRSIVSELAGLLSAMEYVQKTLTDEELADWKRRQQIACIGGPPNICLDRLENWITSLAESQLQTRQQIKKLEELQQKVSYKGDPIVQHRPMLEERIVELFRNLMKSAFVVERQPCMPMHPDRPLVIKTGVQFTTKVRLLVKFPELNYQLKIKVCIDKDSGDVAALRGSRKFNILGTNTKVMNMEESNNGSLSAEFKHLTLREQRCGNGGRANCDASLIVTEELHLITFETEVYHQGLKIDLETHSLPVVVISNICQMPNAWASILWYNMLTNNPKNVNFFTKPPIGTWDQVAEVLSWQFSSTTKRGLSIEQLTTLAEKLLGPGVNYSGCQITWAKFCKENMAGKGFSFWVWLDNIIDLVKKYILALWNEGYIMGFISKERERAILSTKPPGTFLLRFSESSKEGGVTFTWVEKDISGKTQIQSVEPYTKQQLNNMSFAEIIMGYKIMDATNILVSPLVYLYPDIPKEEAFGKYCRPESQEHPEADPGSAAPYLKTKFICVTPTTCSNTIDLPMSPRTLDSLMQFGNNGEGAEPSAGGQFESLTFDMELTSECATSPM
Chain of High affinity 3',5'-cyclic-AMP phosphodiesterase 7A (Homo sapiens) (Q13946 whole entry): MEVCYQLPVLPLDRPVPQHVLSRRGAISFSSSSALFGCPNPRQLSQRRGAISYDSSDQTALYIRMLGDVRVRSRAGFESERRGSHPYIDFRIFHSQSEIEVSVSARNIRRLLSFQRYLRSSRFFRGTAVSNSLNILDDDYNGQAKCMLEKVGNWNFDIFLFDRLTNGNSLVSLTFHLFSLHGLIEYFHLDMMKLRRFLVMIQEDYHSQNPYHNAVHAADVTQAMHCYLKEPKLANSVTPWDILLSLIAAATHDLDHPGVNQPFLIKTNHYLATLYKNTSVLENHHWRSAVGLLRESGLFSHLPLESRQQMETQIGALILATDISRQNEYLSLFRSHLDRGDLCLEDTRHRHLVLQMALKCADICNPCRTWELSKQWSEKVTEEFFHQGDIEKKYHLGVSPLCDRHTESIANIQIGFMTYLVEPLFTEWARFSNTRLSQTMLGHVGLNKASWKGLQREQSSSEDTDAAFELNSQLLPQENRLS
Chain of ETS domain-containing protein Elk-1 (Homo sapiens) (P19419 whole entry, the tested form may be a part): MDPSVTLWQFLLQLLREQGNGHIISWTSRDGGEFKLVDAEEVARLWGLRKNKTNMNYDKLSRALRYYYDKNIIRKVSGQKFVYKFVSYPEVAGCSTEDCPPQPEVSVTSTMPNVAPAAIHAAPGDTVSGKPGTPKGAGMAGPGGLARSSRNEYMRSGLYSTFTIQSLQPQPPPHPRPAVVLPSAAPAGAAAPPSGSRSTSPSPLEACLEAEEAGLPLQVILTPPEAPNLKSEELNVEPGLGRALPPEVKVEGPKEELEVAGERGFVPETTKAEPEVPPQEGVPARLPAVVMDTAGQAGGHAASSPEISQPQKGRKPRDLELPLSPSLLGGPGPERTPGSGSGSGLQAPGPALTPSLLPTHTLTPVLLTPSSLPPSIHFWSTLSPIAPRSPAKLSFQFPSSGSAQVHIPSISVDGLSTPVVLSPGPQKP

CCN(CC)CCO/N=C(\c1ccc(SC)cc1)c1cccc2ccccc12.O=C(O)C(=O)O
EC50 (MDA-MB-231 [1]): 7.2 µM
selectivity ratio [2]: 2.5
Activity (MCF7): 85.99%
EC50 (HeLa): 7.5 µM
Activity (MDA-MB-231 [3]): 0.8%
EC50 [4]: 15.6 µM
Activity (MDA-MB-231 [5]): 6.09%
EC50 [6]: 9 µM
EC50 (SW-620): 8.78 µM
Activity (MDA-MB-231 [7]): 0.99%

CCN(CC)CCO/N=C(\c1ccc(SC)cc1)c1cccc2ccccc12
inhibition [8]: inactive
inhibition [9]: inactive
inhibition [10]: inactive
inhibition (MDA-MB-231 [11]): inactive
inhibition [12]: Active
inhibition (MDA-MB-231 [13]): inactive
inhibition (MDA-MB-231 [14]): Active
inhibition [15]: Active
inhibition (MDA-MB-231 [16]): inactive
inhibition [17]: Active
inhibition [18]: Active
inhibition [19]: inactive
